Calls of active or inactive are those of the source. No cut-off for these calls is given here.
Columns and labels:
Macrophage [1] = assay: Inhibition of LPS-induced NO production in C57BL/6 mouse macrophages preincubated with compound for 1 hr before LPS challenge measured after 24 hrs by Griess method; format: functional, cell-based; conditions: C57BL/6, Macrophage
In short: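 Peritoneal macrophages harvested from male C57BL/6J mice 3 days after ip thioglycollate; 1 × 10^5 cells/well in RPMI-1640 + 5% newborn calf serum, nonadherent cells removed after 2 h. Compounds added 1 h before LPS 1 μg/mL; 24 h later supernatant nitrite read by Griess reagent at 570 nm against a nitrite standard curve. IC50 from ≥2 experiments in triplicate; selectivity index = cytotoxicity IC50 / NO-inhibition IC50.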

[2] = Cytotoxicity against C57BL/6 mouse macrophages after 24 hrs by MTT assay; format: cell-based; conditions: C57BL/6, Macrophage
In short: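 Thioglycollate-elicited peritoneal macrophages from male C57BL/6 mice, 1 × 10^5 cells/well, adhered 2 h, then exposed to compounds 24 h. Washed, MTT (5 mg/mL in PBS) added 4 h at 37 °C, formazan dissolved in DMSO, absorbance 570 nm.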

Macrophage [3] = assay: Selectivity index, ratio of IC50 for C57BL/6 mouse macrophages to IC50 for LPS-induced NO production in C57BL/6 mouse macrophages
Macrophage [4] = assay: Inhibition of intrinsic NO production in C57BL/6 mouse macrophages at 10 uM measured after 24 hrs by Griess method; format: functional, cell-based
In short: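 Unstimulated peritoneal macrophages (no LPS) cultured 2 h, then exposed to compound at 10 μM for 24 h. Supernatant nitrite measured by Griess assay at 570 nm against a standard curve; untreated, vehicle and LPS (1 μg/mL) wells as controls. Three independent experiments, mean ± SEM.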

Macrophage [5] = assay: Inhibition of LPS-induced iNOS expression in C57BL/6 mouse macrophages preincubated at 1 uM for 1 hr before LPS challenge measured after 24 hrs by immunoblotting; format: functional, cell-based
In short: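 Male C57BL/6 peritoneal macrophages pretreated 1 h with compound at 1 μM, then LPS 1 μg/mL for 24 h. Lysates resolved on 10% SDS-PAGE and transferred to PVDF; blots probed with rabbit anti-iNOS and anti-β-actin (1:1000, overnight 4 °C), visualized by ECL. iNOS/β-actin ratio from densitometry; three independent experiments, mean ± SEM.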

Mus musculus [6] = assay: Antiinflammatory activity in Kunming mouse assessed as inhibition of croton oil-induced ear edema at 5 umol/kg, po administered before challenge relative to vehicle-treated control; format: functional
In short: (§1)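 Male Kunming mice; croton oil applied topically to left ear at 0.4 mg/ear. Test agent or equal-volume vehicle given 1 h before (po 5, 10, 20 μmol/kg; sc 77, 154, 308 μmol/kg). Euthanized under pentobarbital 4 h after croton oil; 8 mm ear punches weighed, left minus right weight = edema; inhibition vs vehicle group. n = 10 (po) or 8–9 (sc); mean ± SEM.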

Mus musculus [7] = assay: Antiinflammatory activity in Kunming mouse assessed as inhibition of croton oil-induced ear edema at 10 umol/kg, po administered before challenge relative to vehicle-treated control; format: functional; in short: as §1
Mus musculus [8] = assay: Antiinflammatory activity in Kunming mouse assessed as inhibition of croton oil-induced ear edema at 20 umol/kg, po administered before challenge relative to vehicle-treated control; format: functional; in short: as §1
Mus musculus [9] = assay: Antiinflammatory activity in Kunming mouse assessed as inhibition of croton oil-induced ear edema at 77 umol/kg, sc administered before challenge relative to vehicle-treated control; format: functional; in short: as §1
Mus musculus [10] = assay: Antiinflammatory activity in Kunming mouse assessed as inhibition of croton oil-induced ear edema at 154 umol/kg, sc administered before challenge relative to vehicle-treated control; format: functional; in short: as §1
Mus musculus [11] = assay: Antiinflammatory activity in Kunming mouse assessed as inhibition of croton oil-induced ear edema at 308 umol/kg, sc administered before challenge relative to vehicle-treated control; format: functional; in short: as §1
Mus musculus [12] = assay: Antiinflammatory activity in specific pathogen-free COPD-like lung inflammation BALB/c mouse model assessed as inhibition of IL-8 level at 2 umol/kg/day, po for 35 days measured 24 hrs post last dose relative to vehicle-treated control; format: functional
In short: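 SPF male BALB/c mice (18−20 g) exposed to cigarette smoke 5 min twice daily (days 2–13, 15–35) plus 20 μg LPS in 30 μL saline (days 1, 14). Oral drug 2 μmol/kg daily for 35 days, 1 h before exposure. Killed ~24 h after last dose; lungs lavaged 3× with 0.8 mL ice-cold saline; IL-8 in BAL supernatant by ELISA; n = 8−11, mean ± SEM.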

Mus musculus [13] = assay: Antiinflammatory activity in specific pathogen-free COPD-like lung inflammation BALB/c mouse model assessed as inhibition of white blood cells at 2 umol/kg/day, po for 35 days measured 24 hrs post last dose relative to vehicle-treated control; format: functional, organism-based
In short: (§2)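 Male SPF BALB/c mice (18−20 g) given cigarette smoke 5 min twice daily (days 2−13, 15−35) plus LPS 20 μg in 30 μL saline on days 1 and 14. Oral dosing 1 h before first exposure, daily for 35 days. BAL (3 × 0.8 mL ice-cold saline) collected about 24 h after final dose. Centrifuged pellet resuspended in 200 μL PBS and counted by hemocytometer for differential cells.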

Mus musculus [14] = assay: Antiinflammatory activity in specific pathogen-free COPD-like lung inflammation BALB/c mouse model assessed as inhibition of eosinophils at 2 umol/kg/day, po for 35 days measured 24 hrs post last dose relative to vehicle-treated control; format: functional, organism-based; in short: as §2
Mus musculus [15] = assay: Antiinflammatory activity in specific pathogen-free COPD-like lung inflammation BALB/c mouse model assessed as inhibition of TNFalpha level at 2 umol/kg/day, po for 35 days measured 24 hrs post last dose relative to vehicle-treated control; format: functional, organism-based
In short: (§3)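 Male SPF BALB/c mice (18−20 g) exposed to cigarette smoke 5 min twice daily on days 2−13 and 15−35, with 20 μg LPS in 30 μL saline on days 1 and 14. Dosed orally 1 h before first exposure, daily for 35 days. Lungs lavaged 3× with 0.8 mL ice-cold saline about 24 h after last dose. Supernatant cytokines measured by ELISA. n = 8−11, mean ± SEM, Student's t test.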

Mus musculus [16] = assay: Antiinflammatory activity in specific pathogen-free COPD-like lung inflammation BALB/c mouse model assessed as inhibition of IL-1beta level at 2 umol/kg/day, po for 35 days measured 24 hrs post last dose relative to vehicle-treated control; format: functional, organism-based; in short: as §3
Mus musculus [17] = assay: Antiinflammatory activity in specific pathogen-free COPD-like lung inflammation BALB/c mouse model assessed as inhibition of IL-6 level at 2 umol/kg/day, po for 35 days measured 24 hrs post last dose relative to vehicle-treated control; format: functional, organism-based; in short: as §3
[18] = Toxicity in Kunming mouse administered orally as single dose measured over 14 days; format: organism-based; conditions: in vivo, po
In short: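 SPF Kunming mice, half male and half female, fasted 16 h with water allowed, then weighed and randomized at 10/group. Single gavage dose (0.1 mL/10 g) at various doses, with solvent-only controls. Survival monitored for 14 days.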

Mus musculus [19] = assay: Antiinflammatory activity in specific pathogen-free COPD-like lung inflammation BALB/c mouse model assessed as inhibition of neutrophils at 2 umol/kg/day, po for 35 days measured 24 hrs post last dose relative to vehicle-treated control; format: functional; in short: as §2

Structure (SMILES)	IC50 (Macrophage [1])	IC50 [2]	Ratio IC50 (Macrophage [3])	inhibition (Macrophage [4])	inhibition (Macrophage [5])	other results
CC(C)=CC(=O)O[C@H]1C(=O)O[C@@H]2C[C@H]3C(C)=C(OC(=O)CCC(=O)OCCCCOc4no[n+]([O-])c4S(=O)(=O)c4ccccc4)C(=O)C[C@]3(C)[C@H]3[C@@H](O)[C@H](OC(=O)CCC(=O)OCCCCOc4no[n+]([O-])c4S(=O)(=O)c4ccccc4)[C@]4(C(=O)O)OC[C@]32[C@@H]14	67 nM	> 10000 nM	>149	inactive	Active	inhibition in vivo at 5 µmol/kg (Mus musculus [6]): 0.9%; inhibition in vivo at 10 µmol/kg (Mus musculus [7]): 6.4%; inhibition in vivo at 20 µmol/kg (Mus musculus [8]): 7.8%; inhibition in vivo at 77 µmol/kg (Mus musculus [9]): 31.4%; inhibition in vivo at 154 µmol/kg (Mus musculus [10]): 61%; inhibition in vivo at 308 µmol/kg (Mus musculus [11]): 76.5%; inhibition in vivo at 2 µmol/kg (Mus musculus [12]): 48%; inhibition (Mus musculus [13]): Active; inhibition (Mus musculus [14]): Active; inhibition (Mus musculus [15]): Active; inhibition (Mus musculus [16]): Active; inhibition (Mus musculus [17]): Active; LD50 at 336 h [18]: > 3850 µmol/kg
COC(=O)[C@]12OC[C@]34[C@H]([C@@H](O)[C@@H]1O)[C@@]1(C)CC(=O)C(OC(=O)CCC(=O)OCCCCOc5no[n+]([O-])c5S(=O)(=O)c5ccccc5)=C(C)[C@@H]1C[C@H]3OC(=O)[C@H](OC(=O)C=C(C)C)[C@@H]24	89 nM	790 nM	8.9	inactive		inhibition in vivo at 5 µmol/kg (Mus musculus [6]): 29.4%; inhibition in vivo at 10 µmol/kg (Mus musculus [7]): 39.9%; inhibition in vivo at 20 µmol/kg (Mus musculus [8]): 53.9%; inhibition in vivo at 2 µmol/kg (Mus musculus [19]): 85%; inhibition (Mus musculus [13]): Active; inhibition (Mus musculus [14]): Active; inhibition (Mus musculus [15]): Active; inhibition (Mus musculus [16]): Active; inhibition (Mus musculus [17]): Active; LD50 at 336 h [18]: 41.1 µmol/kg
COC(=O)[C@]12OC[C@]34[C@H]([C@@H](O)[C@@H]1O)[C@@]1(C)CC(=O)C(OC(=O)c5ccccc5C(=O)OCCCCOc5no[n+]([O-])c5S(=O)(=O)c5ccccc5)=C(C)[C@@H]1C[C@H]3OC(=O)[C@H](OC(=O)C=C(C)C)[C@@H]24	690 nM	1300 nM	1.9			
CC(C)=CC(=O)O[C@H]1C(=O)O[C@@H]2C[C@H]3C(C)=C(O)C(=O)C[C@]3(C)[C@H]3[C@@H](O)[C@H](O)[C@]4(C(=O)O)OC[C@]32[C@@H]14	> 10000 nM	> 10000 nM		Active	Active	
CC(C)=CC(=O)O[C@H]1C(=O)O[C@@H]2C[C@H]3C(C)=C(OC(=O)CCC(=O)OCCCCOc4no[n+]([O-])c4S(=O)(=O)c4ccccc4)C(=O)C[C@]3(C)[C@H]3[C@@H](O)[C@H](O)[C@]4(C(=O)O)OC[C@]32[C@@H]14	1300 nM	> 10000 nM	>7.6	inactive	Active	
CC(C)=CC(=O)O[C@H]1C(=O)O[C@@H]2C[C@H]3C(C)=C(O)C(=O)C[C@]3(C)[C@H]3[C@@H](O)[C@H](OC(=O)CCC(=O)OCCCCOc4no[n+]([O-])c4S(=O)(=O)c4ccccc4)[C@]4(C(=O)O)OC[C@]32[C@@H]14	11000 nM	> 10000 nM		inactive	Active	
COC(=O)[C@]12OC[C@]34[C@H]([C@@H](O)[C@@H]1O)[C@@]1(C)CC(=O)C(O)=C(C)[C@@H]1C[C@H]3OC(=O)[C@H](OC(=O)CCC(=O)OCCCCOc1no[n+]([O-])c1S(=O)(=O)c1ccccc1)[C@@H]24	210 nM	1200 nM	5.7			
CC(C)=CC(=O)O[C@H]1C(=O)O[C@@H]2C[C@H]3C(C)=C(O)C(=O)C[C@]3(C)[C@H]3[C@@H](O)[C@H](O)[C@]4(C(=O)OCc5ccc(OCc6c(-c7ccccc7)no[n+]6[O-])cc5)OC[C@]32[C@@H]14	2200 nM	3900 nM	1.8			
COC(=O)[C@]12OC[C@]34[C@H]([C@@H](O)[C@@H]1O)[C@@]1(C)CC(=O)C(O)=C(C)[C@@H]1C[C@H]3OC(=O)[C@H](OC(=O)C=C(C)C)[C@@H]24 [BRUSATOL]	50 nM	140 nM				inhibition in vivo at 5 µmol/kg (Mus musculus [6]): 24.3%; inhibition in vivo at 10 µmol/kg (Mus musculus [7]): 27.1%; inhibition in vivo at 20 µmol/kg (Mus musculus [8]): 46.8%; inhibition in vivo at 2 µmol/kg (Mus musculus [12]): 46%
COC(=O)[C@]12OC[C@]34[C@H]([C@@H](O)[C@@H]1O)[C@@]1(C)CC(=O)C(O)=C(C)[C@@H]1C[C@H]3OC(=O)[C@H](OC(=O)CCC(=O)OCc1ccc(OCc3c(-c5ccccc5)no[n+]3[O-])cc1)[C@@H]24	380 nM	820 nM	2.2			
COC(=O)[C@]12OC[C@]34[C@H]([C@@H](O)[C@@H]1O)[C@@]1(C)CC(=O)C(OCc5ccc(OCc6c(-c7ccccc7)no[n+]6[O-])cc5)=C(C)[C@@H]1C[C@H]3OC(=O)[C@H](OC(=O)C=C(C)C)[C@@H]24	2100 nM	> 10000 nM	>4.7			
COC(=O)[C@]12OC[C@]34[C@H]([C@@H](O)[C@@H]1O)[C@@]1(C)CC(=O)C(OC(=O)CCC(=O)OCc5ccc(OCc6c(-c7ccccc7)no[n+]6[O-])cc5)=C(C)[C@@H]1C[C@H]3OC(=O)[C@H](OC(=O)C=C(C)C)[C@@H]24	47 nM	150 nM	3.2	Active		
CC(C)=CC(=O)O[C@H]1C(=O)O[C@@H]2C[C@H]3C(C)=C(O)C(=O)C[C@]3(C)[C@H]3[C@@H](O)[C@H](O)[C@]4(C(=O)OCCCCOc5no[n+]([O-])c5S(=O)(=O)c5ccccc5)OC[C@]32[C@@H]14	1100 nM	3000 nM	2.7			

Reference: ChEMBL document CHEMBL3352594 (J Med Chem, 2014)
